Test results as given in ChEMBL document CHEMBL3091364, “Benzyloxybenzylammonium chlorides: Simple amine salts that display anticonvulsant activity” (Bioorg Med Chem, 2013).
Calls of active or inactive are those of the source. The calls are words filed in the database; no cut-off is given here.

What was measured:
[1] = Toxicity in ip dosed albino CF-1 mouse assessed as neurological impairment measured at 0.25 to 4 hrs by rotorod test; format: organism-based; settings: in vivo
Outline: (§1)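 Male albino Carworth Farms No. 1 mice dosed intraperitoneally under the NINDS Anticonvulsant Screening Program; neurological impairment scored by rotorod test. Qualitative screens used preset doses (e.g., 30, 100 mg/kg); where activity was sufficient, dose–response curves were run at time of peak effect to give TD50 in mg/kg with 95% confidence intervals.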

[2] = target: D(2) dopamine receptor (Homo sapiens) (UniProt P14416); assay: Inhibition of dopaminergic D2 receptor (unknown origin) at 10 uM relative to control
[3] = target: T1, Alpha-1A adrenergic receptor (Homo sapiens) (UniProt P35348); assay: Inhibition of adrenergic alpha-1A receptor (unknown origin) at 10 uM relative to control
T1 sequence (whole entry): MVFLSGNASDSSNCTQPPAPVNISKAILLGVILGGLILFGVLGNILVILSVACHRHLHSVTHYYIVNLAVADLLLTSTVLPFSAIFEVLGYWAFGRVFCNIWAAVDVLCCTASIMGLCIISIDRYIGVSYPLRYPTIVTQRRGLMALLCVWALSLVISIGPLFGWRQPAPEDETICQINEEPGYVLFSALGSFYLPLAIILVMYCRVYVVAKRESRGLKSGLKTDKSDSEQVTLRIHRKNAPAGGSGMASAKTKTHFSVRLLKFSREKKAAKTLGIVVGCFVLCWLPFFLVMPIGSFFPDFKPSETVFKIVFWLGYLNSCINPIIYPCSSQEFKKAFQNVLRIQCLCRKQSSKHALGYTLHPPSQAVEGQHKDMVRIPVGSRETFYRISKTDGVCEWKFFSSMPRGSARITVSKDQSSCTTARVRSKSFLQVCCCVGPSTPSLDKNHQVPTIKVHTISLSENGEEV

[4] = target: T2, Alpha-1D adrenergic receptor (Homo sapiens) (UniProt P25100); assay: Inhibition of adrenergic alpha-1D receptor (unknown origin) at 10 uM relative to control
T2 sequence (whole entry): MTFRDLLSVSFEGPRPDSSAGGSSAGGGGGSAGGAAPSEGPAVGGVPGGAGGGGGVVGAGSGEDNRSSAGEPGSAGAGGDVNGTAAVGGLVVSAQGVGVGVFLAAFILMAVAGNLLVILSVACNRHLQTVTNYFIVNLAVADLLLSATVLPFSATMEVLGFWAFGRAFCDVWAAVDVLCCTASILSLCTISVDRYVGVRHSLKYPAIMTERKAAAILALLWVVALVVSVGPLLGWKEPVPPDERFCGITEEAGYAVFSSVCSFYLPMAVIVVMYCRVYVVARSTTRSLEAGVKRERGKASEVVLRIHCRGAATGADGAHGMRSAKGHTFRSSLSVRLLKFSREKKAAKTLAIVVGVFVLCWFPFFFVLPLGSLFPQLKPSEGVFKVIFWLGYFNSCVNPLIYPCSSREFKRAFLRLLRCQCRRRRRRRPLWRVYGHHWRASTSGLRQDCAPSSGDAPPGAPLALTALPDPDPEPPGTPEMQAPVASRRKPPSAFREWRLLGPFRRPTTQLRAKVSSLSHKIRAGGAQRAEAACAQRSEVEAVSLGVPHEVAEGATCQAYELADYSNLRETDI

[5] = target: 5-hydroxytryptamine receptor 1B (Homo sapiens) (UniProt P28222); assay: Inhibition of 5-HT1B receptor (unknown origin) at 10 uM relative to control
Rattus norvegicus [6] = species: Rattus norvegicus; assay: Inhibition of Na+ channel in rat embryonic cortical neurons assessed as hyperpolarizing shift of current at 10 uM by whole-cell voltage clamp assay
Rattus norvegicus [7] = assay: Anticonvulsant activity in ip dosed albino Sprague-Dawley rat assessed as protection against maximal electroshock-induced seizures measured at 0.5 hrs; format: functional
Outline: (§2)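 Screened under the NINDS ASP in male albino Carworth Farms No. 1 mice (ip) or male albino Sprague-Dawley rats (ip or po), using MES, 6 Hz (32 mA) and subcutaneous pentylenetetrazol seizure tests. Initial qualitative tests used preset doses (e.g., 30, 50, 100 mg/kg). ED50 values with 95% confidence intervals came from dose–response data collected at the time of peak effect.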

Rattus norvegicus [8] = species: Rattus norvegicus; assay: Induction of Na+ channel slow inactivation in rat embryonic cortical neurons at 10 uM by whole-cell voltage clamp assay
[9] = target: T3, 5-hydroxytryptamine receptor 3A (Homo sapiens) (UniProt P46098); assay: Inhibition of 5-HT3 receptor (unknown origin) at 10 uM relative to control
T3 sequence (whole entry): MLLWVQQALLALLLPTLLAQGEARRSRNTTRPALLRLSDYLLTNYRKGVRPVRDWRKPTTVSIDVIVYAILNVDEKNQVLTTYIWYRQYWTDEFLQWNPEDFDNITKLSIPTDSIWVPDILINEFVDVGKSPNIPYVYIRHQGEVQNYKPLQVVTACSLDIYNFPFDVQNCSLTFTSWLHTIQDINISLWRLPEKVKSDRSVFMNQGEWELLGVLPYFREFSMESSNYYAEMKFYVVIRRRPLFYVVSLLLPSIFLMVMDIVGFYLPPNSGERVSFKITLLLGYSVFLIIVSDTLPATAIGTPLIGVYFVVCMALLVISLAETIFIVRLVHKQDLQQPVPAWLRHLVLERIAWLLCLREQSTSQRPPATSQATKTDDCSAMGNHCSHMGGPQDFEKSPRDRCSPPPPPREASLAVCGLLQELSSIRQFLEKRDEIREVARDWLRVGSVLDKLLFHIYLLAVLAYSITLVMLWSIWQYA

Mus musculus [10] = assay: Anticonvulsant activity in corneally kindled mouse assessed as protection against seizure at 20 mg/kg, ip; format: functional, organism-based; design: dose 20 mg/kg
Outline: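 Corneally kindled mouse seizure model with ip dosing. Protection was scored in 4 animals, and the average seizure score was recorded.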

Rattus norvegicus [11] = species: Rattus norvegicus; assay: Activity at Na+ channel in rat embryonic cortical neurons assessed as effect on total macroscopic sodium current at 10 uM by whole-cell voltage clamp assay
Mus musculus [12] = assay: Anticonvulsant activity in ip dosed albino CF-1 mouse assessed as protection against subcutaneous metrazol-induced seizure measured at 0.25 hrs; format: functional; settings: albino CF-1, 0.25 h; outline: as §2
Mus musculus [13] = assay: Anticonvulsant activity in ip dosed albino CF-1 mouse assessed as protection against 6 Hz psychomotor seizure measured at 0.5 hrs; format: functional; settings: albino CF-1, ip; outline: as §2
[14] = Toxicity in ip dosed albino CF-1 mouse assessed as neurological impairment measured at 0.5 to 2 hrs by rotorod test; format: organism-based; settings: in vivo; outline: as §1
Mus musculus [15] = assay: Anticonvulsant activity in ip dosed albino CF-1 mouse assessed as protection against maximal electroshock-induced seizures measured at 0.5 to 2 hrs; format: functional; settings: albino CF-1, ip; outline: as §2
Mus musculus [16] = assay: Anticonvulsant activity in albino CF-1 mouse assessed as protection against maximal electroshock-induced seizures at 100 mg/kg, ip; format: functional, organism-based; design: dose 100 mg/kg; outline: as §2
Mus musculus [17] = assay: Anticonvulsant activity in ip dosed albino CF-1 mouse assessed as protection against maximal electroshock-induced seizures measured at 0.25 to 0.5 hrs; format: functional; settings: albino CF-1, ip; outline: as §2
Mus musculus [18] = assay: Anticonvulsant activity in ip dosed albino CF-1 mouse assessed as protection against 6 Hz psychomotor seizure measured at 1 hr; format: functional; settings: albino CF-1, ip; outline: as §2
Rattus norvegicus [19] = assay: Anticonvulsant activity in ip dosed albino Sprague-Dawley rat assessed as protection against maximal electroshock-induced seizures measured at 0.25 to 0.5 hrs; format: functional; outline: as §2

D(2) dopamine receptor (Homo sapiens), sequence (P14416 whole entry): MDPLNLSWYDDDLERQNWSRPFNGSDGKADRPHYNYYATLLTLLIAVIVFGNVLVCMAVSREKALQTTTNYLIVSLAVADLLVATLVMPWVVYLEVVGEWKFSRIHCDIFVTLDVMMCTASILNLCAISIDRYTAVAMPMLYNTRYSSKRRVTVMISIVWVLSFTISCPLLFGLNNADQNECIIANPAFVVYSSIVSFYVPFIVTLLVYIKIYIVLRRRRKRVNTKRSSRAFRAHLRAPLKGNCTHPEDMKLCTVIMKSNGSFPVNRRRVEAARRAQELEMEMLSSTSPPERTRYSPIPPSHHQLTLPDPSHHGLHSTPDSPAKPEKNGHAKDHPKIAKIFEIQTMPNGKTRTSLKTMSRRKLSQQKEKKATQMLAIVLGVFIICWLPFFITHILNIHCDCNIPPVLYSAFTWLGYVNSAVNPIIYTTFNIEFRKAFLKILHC
5-hydroxytryptamine receptor 1B (Homo sapiens), sequence (P28222 whole entry): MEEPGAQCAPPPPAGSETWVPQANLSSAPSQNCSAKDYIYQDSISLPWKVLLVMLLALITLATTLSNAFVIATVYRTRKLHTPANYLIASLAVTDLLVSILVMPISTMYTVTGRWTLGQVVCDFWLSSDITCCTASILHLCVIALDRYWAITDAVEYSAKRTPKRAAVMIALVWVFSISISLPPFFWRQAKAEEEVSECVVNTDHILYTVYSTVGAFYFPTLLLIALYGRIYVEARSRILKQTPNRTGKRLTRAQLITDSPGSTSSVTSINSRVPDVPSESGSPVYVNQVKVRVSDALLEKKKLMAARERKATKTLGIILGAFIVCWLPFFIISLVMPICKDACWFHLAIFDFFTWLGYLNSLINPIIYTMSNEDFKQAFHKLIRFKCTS

| inhibition [2] | inhibition [3] | inhibition [4] | inhibition [5] | inhibition [9] | SMILES | TD50 [1] | other results |
| --- | --- | --- | --- | --- | --- | --- | --- |
| 5.3% |  |  |  |  | Cl.NCc1ccc(OCc2ccc(OC(F)(F)F)cc2)cc1 | > 100 mg/kg |  |
| 12.7% | -9.7% | 6.5% | -8.8% | 10.4% | Cl.NCc1ccc(OCc2ccccc2OC(F)(F)F)cc1 |  | Activity (Rattus norvegicus [6]): 15.3 mV; ED50 (Rattus norvegicus [7]): 18 mg/kg; Activity (Rattus norvegicus [8]): Active; Activity (Mus musculus [10]): Active; Activity (Rattus norvegicus [11]): inactive; ED50 (Mus musculus [12]): > 80 mg/kg |
| 12.4% | 12.8% |  |  |  | Cl.NCc1ccc(OCc2ccccc2)cc1 |  | ED50 (Mus musculus [13]): 30 mg/kg; TD50 [14]: 100 mg/kg; ED50 (Mus musculus [15]): > 100 mg/kg |
| 3.2% |  | -9.1% |  |  | Cl.NCc1ccc(OCc2cccc(F)c2)cc1 | > 100 mg/kg | Activity (Mus musculus [16]): Active; ED50 (Mus musculus [17]): < 100 mg/kg |
|  |  |  |  |  | Cl.NCc1ccc(OCc2cccc(OC(F)(F)F)c2)cc1 |  | ED50 (Mus musculus [18]): 50 mg/kg; ED50 (Rattus norvegicus [19]): < 30 mg/kg |
|  |  | -1.9% |  | 13.7% | Cl.NCc1ccc(OCc2cccc(Cl)c2)cc1 |  | ED50 (Mus musculus [12]): > 180 mg/kg |
|  | -7.5% | 0.2% | -2.5% | -4.2% | Cl.NCc1ccc(OCc2ccc(F)cc2)cc1 | > 100 mg/kg |  |
| 7.4% |  |  | -7.7% |  | Cl.NCc1ccc(OCc2ccccc2F)cc1 |  | ED50 (Mus musculus [13]): 30 mg/kg; TD50 [14]: 100 mg/kg |
|  | -9.4% | -6.6% | -6.7% | 23.1% | Cl.NCc1ccc(OCc2ccc(Cl)cc2)cc1 | > 100 mg/kg |  |
